Source: article PMC3665732 (Chemical biology & drug design, 2013)

Experiments:
Albino Swiss mice [1] = test: Locomotor activity test; assay type: in vivo; conditions: 8 20 mg/kg, 10 5 mg/kg, 12 10 mg/kg; ip 30 min before the test; first 6 minutes; vehicle 554 ± 46
Albino Swiss mice [2] = test: Forced swim test; assay type: in vivo; conditions: 30 min before the test; for antidepressant effect in the forced swim test (in words): mice, ip
Summary of the method: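 Male Albino Swiss mice (24-28 g), kept at 20 ± 1°C with free food and water and used once. Test compound was injected 30 min before the session. Each mouse swam 6 min in a glass cylinder (25 cm high, 10 cm diameter) holding 6 cm of water at 23-25°C. An observer timed immobility (floating, small head-keeping movements) over the last 4 min, after 2 min habituation. Mean ± SEM; Dunnett's test vs vehicle.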

Compound | Locomotor activity 6 minutes (number of light beam crossings ± S.E.M.) (Albino Swiss mice [1]) | reduction in mice immobility time (Albino Swiss mice [2]; 5 mg/kg ip) [%] | reduction in mice immobility time (Albino Swiss mice [2]; 10 mg/kg ip) [%] | antidepressant effect in the forced swim test (in words) (Albino Swiss mice [2]) | reduction in mice immobility time (Albino Swiss mice [2]; 20 mg/kg ip) [%]
CCCCCCCCCCCCN1CCN(c2ccc3cc([N+](=O)[O-])ccc3n2)CC1 [Compound 12, 2-(4-Dodecyl-piperazin-1-yl)-6-nitroquinoline] | 628 ± 55 | 10 | 8 | moderate antidepressant activity | 
CCCCCCCCCN1CCN(c2ccc3cc([N+](=O)[O-])ccc3n2)CC1 [Compound 9, 2-(4-Nonyl-piperazin-1-yl)-6-nitroquinoline] |  |  |  | ineffective | 
CCCCCCCCCCCN1CCN(c2ccc3cc([N+](=O)[O-])ccc3n2)CC1 [Compound 11, 2-(4-Undecyl-piperazin-1-yl)-6-nitroquinoline] |  |  |  | ineffective | 
CCCCCCCCCCN1CCN(c2ccc3cc([N+](=O)[O-])ccc3n2)CC1 [Compound 10, 2-(4-Decylo-piperazin-1-yl)-6-nitroquinoline] | 239 ± 41 | 12 |  | moderate antidepressant activity | 
CCCCCCCCN1CCN(c2ccc3cc([N+](=O)[O-])ccc3n2)CC1 [Compound 8, 2-(4-Octyl-piperazin-1-yl)-6-nitroquinoline] | 453 ± 41 |  |  | moderate antidepressant activity | 15
